This is a sample that favours compounds with a hit; in the whole collection about 2.3% have one here.
CSN deneddyl inh: inhibitors of CSN-mediated cullin deneddylation, primary screen, biochemical, fluorescence polarization, uHTS; AID 651999, 2013; inhibition, % at 12.5 µM; 360,000 tested, 0.38% active; COP9 signalosome complex subunit 5 (Homo sapiens), Q92905; Purified CSN, SCF-Nedd8-OG deneddylation;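 active = pattern-corrected inhibition above about 35%, with an unprinted fluorescence ratio check between 0.5 and 1.5, limit read from the data, passing the limit was not always enough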
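Material: purified human Csn5 enzyme expressed in HEK293T cells / Medium: Tris buffer pH 7.5, NaCl, DTT, Tween-20, trehalose, ovalbumin / Compound dosing: 12.5 µM single point / Schedule: 90 min incubation of compound, enzyme and substrate at room temperature / Signal: fluorescence polarization of the substrate / Control set: no-enzyme wells high, enzyme-with-substrate wells low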
Rpn11 inh: Rpn11 (PSMD14) deubiquitinase inhibitors, primary screen, biochemical, fluorescence polarization, uHTS; 26S proteasome non-ATPase regulatory subunit 14 (Homo sapiens), O00487; human 26S proteasome, Ub4-pepOG fluorescence polarization; 20S core pre-blocked with epoxomicin; inhibition, % at 20 µM; 360,000 tested, 0.59% active; AID 588493, 2011;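 active = inhibition at 20 µM, scaled to each plate's controls, above about 33%, limit read from the data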
SUMO1-SIM PPI: modulators of SUMO1 protein-protein interactions, primary screen, biochemical, uHTS; Small ubiquitin-related modifier 1 (Homo sapiens), P63165; SUMO1 binding to a labelled peptide, TR-FRET, 1 h; inhibition, % at 20 µM; 360,000 tested, 0.33% active; in the data active = inhibition above about 37%
DNMT1 block: human DNMT1 methyltransferase inhibitors, primary screen, biochemical, molecular beacon, fluorescence, HinP1I cleavage, uHTS. inhibition (reported as % activation of signal), % at 10 µM. 360,000 tested, 0.83% active. DNA (cytosine-5)-methyltransferase 1 (Homo sapiens), P26358; in the data active = inhibition above about 50%
MT1-MMP act inh: blockers of MT1-MMP proenzyme processing, primary screen, HT1080 RFP-PRO-GFP cells, GFP/RFP fluorescence; GFP/RFP ratio fluorescence, overnight; percent of plate control window, DMSO zero; GFP/RFP ratio change, % at 20 µM; 360,000 tested, 0.061% active;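 active = GFP/RFP ratio change of at least 30% with cell ATP level not reduced by more than half and red fluorescence within 50% of control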
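Material: RFP-PRO-GFP reporter HT1080 cells. Dosing: single-point 20 µM compound, 1% DMSO. Controls: DMSO and RFP-L50D-GFP cell wells. Timing: cells overnight before dosing, compound overnight, 37 °C, 5% CO2. Measure: GFP/RFP fluorescence ratio.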
SKN-1 inh: suppressors of acrylamide-induced Pgst-4::GFP reporter in worms, primary screen, SKN-1 inhibitor project, whole organism, uHTS, GFP/RFP fluorescence ratio, strain VP596 | 360,000 tested, 0.49% active | AID 624304, 2012 | inhibition, % at 21.8 µM | C. elegans VP596 Pgst-4::GFP/RFP ratio, 24 h;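 active = interference check ratio from 0.5 to 1.5 plus GFP to RFP signal ratio inhibition reaching or exceeding a fixed threshold, cut at about 30% in these data, passing the limit was not always enough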
Large screens that a line does not name were inactive.

COc1ccc(NC(=O)COC(=O)c2cc3c(s2)CCC3)cc1	DNMT1 block 66
CN(C)CCNc1cccc2sc3ccc(O)cc3c(=O)c12	DNMT1 block 56.1
Cc1ccccc1-c1cc2nc(NCc3ccc(N(C)C)cc3)n(C)c(=O)c2s1	none
Cc1ccccc1C(=O)N1CCC1(C)C(=O)NC(C)C (stereo unspecified)	none
Cn1nccc1C(=O)N1CCC(Cc2ccccc2)CC1	SKN-1 inh 37.7
CCn1c(=NC(=O)c2ccc(S(=O)(=O)N3CCOCC3)cc2)sc2cccc(OC)c21	SUMO1-SIM PPI 43
COc1ccc(C(O)c2ncc(-c3ccccc3F)[nH]2)cc1 (stereo unspecified)	DNMT1 block 50.7
CCCOc1ccc(/C(O)=C2/C(=O)C(=O)N(c3cc(C)on3)C2c2ccc(C(=O)OC)cc2)cc1 (stereo unspecified)	SKN-1 inh 40
CCc1nc2ccc(C(=O)Nc3ccc4c(c3)OCC(=O)N4)cn2c1N(CC)Cc1cccc(Br)c1	none
COc1cc2cccc(OC)c(=O)c2c(O)c1OC	none
CC(C)NC(=O)c1cccc2c(-c3ccc(F)c(F)c3)coc12	none
COc1ccc(CCC(=O)N2c3ccccc3N=C(c3ccc4c(c3)OCO4)C2C(=O)NCc2ccccc2)cc1 (stereo unspecified)	none (no result: Rpn11 inh, DNMT1 block)
CN(C)c1nc(SCc2ccccc2Cl)nc2c1CCCC2	SKN-1 inh 31
CNS(=O)(=O)c1cccc(C(=O)OCC(=O)c2ccc3[nH]c(=O)[nH]c3c2)c1	CSN deneddyl inh 54.2
CCCNC(=O)C[C@@H]1CC[C@H]2NC[C@H](O)COC[C@@H]2O1	none (no result: Rpn11 inh, DNMT1 block)
CN(C)S(=O)(=O)c1cccc(NC(=O)C(c2ccccc2)c2ccccc2)c1	none
Cc1cc(C)cc(OCC(=O)N/N=C/c2ccco2)c1	none
Cc1ccc(NCCN(C)C)c2c(=O)c3cc(O)ccc3sc12	DNMT1 block 57.3
CC1OC(CCc2cccc(Cl)c2)Cc2[nH]c(=S)[nH]c(=O)c21 (stereo unspecified)	none (no result: Rpn11 inh, DNMT1 block)
Cc1ccc(Cc2c(-c3cccc(Cl)c3)nc3ccc(Cl)cn23)cc1	CSN deneddyl inh 39
O=c1[nH]c2ccccc2c2nc3ccccn3c12	none
NC(=O)COC(=O)c1cc(-c2ccco2)nc2ccccc12	none

Compound activity from PubChem BioAssay.
